Data published in PMC11718171 (Biophysics and Physicobiology, 2024).
Ends that are not written are not given here.

Legend:
[1] = system: Lg-CD86; assay: Orthogonality of labeling, Lg-CD86-expressing cells; format: cell-based, human; conditions: 10 nM each, simultaneous labeling, HEK293
In short: (§1)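 HEK293A cells in DMEM with 5% FBS, seeded on coverslips and same-day transfected (Lipofectamine 3000, 1 µg total plasmid made up with pCAGGS) with LgBiT-, SNAP- or HaloTag-fused CD86 (1-277). Co-labeled with SF650-FiBiT, SNAP-cell TMR-star and Halo-JF549 in phenol red-free complete DMEM, 15 min, 37°C. Washed thrice, imaged in 0.01% BSA-HBSS. Bright spots counted against coverslip background.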

[2] = system: SNAP-CD86; assay: Orthogonality of labeling, SNAP-CD86-expressing cells; format: cell-based, human; conditions: 10 nM each, simultaneous labeling, HEK293
In short: as §1

[3] = system: LgBiT; conditions: in vitro, grating-coupled interferometry; ref [27]; cited from earlier work
[4] = Non-specific binding on coverslips; conditions: 10 nM, washed three times with complete phenol red-free DMEM, then BSA-HBSS
In short: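 No cells: fluorescent HiBiT or FiBiT peptide diluted in phenol red-free DMEM with 5% FBS, penicillin, streptomycin and glutamine. Added to a dish containing a glass coverslip and held 15 min at 37°C. Washed three times, mounted in a chamber in HBSS with 0.01% BSA, then imaged at single-molecule level for adsorbed bright spots.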

Compound: CN(C)c1ccc2c(-c3cc(C(=O)NCc4ccc(COc5nc(N)nc6nc[nH]c56)cc4)ccc3C(=O)[O-])c3ccc(=[N+](C)C)cc-3oc2c1 [SNAP-TMR]
- staining of Lg-CD86-expressing cells [1]: not by SNAP-TMR nor Halo-JF549
- labeling of SNAP-CD86-expressing cells [2]: labeled by SNAP-TMR ligand

Compound: HiBiT: HiBiT peptide (~1.3 kDa), NanoLuc fragment (VSGWRLFKKIS; also: TMR label, site not given here)
- on-time of LgBiT-HiBiT interaction [3]: ~ 12 min

Compound: TMR-DYKDDDDKGDGSVSGWRLFKKIS [TMR-FiBiT]
- non-specific binding to coverslips [4]: greatly reduced the non-specific binding
